Measured values reported in ChEMBL document CHEMBL1926557 (Bioorg Med Chem, 2012).

Experiments:
[1] = Antineuroinflammatory activity in LPS-stimulated rat microglia cells assessed as inhibition of PMA-stimulated TXB2 release preincubated for 15 mins measured 70 mins after PMA challenge; assay type: functional
Method in brief: (§1)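 Rat neonatal microglia (2 × 10^5 cells/well) primed with E. coli LPS 0.3 ng/mL for 17 h in DMEM + 10% FBS + penicillin/streptomycin at 35.9 °C, 5% CO2. Cells washed with warm HBSS, pre-exposed to compound (0.01–10 µM) or DMSO vehicle, then triggered with PMA 1 µM. TXB2 in supernatant quantified by EIA. Triplicate wells, 1 mL final volume, 2–4 experiments. IC50 derived.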

[2] = Cytotoxicity against rat microglia cells after 90 mins by LDH release assay; assay type: cell-based; conditions: 1.5 h
Method in brief: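 Short-term viability of PMA (1 µM)-stimulated rat microglia measured by LDH release, given as percent of total LDH. Total LDH is released LDH plus the intracellular LDH from cells lysed with 0.1% Triton X-100. LDH50 is the concentration causing release of 50% of total LDH. Data from 3–4 experiments.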

[3] = Cytotoxicity against rat microglia cells assessed as cell viability after 18 hrs by WST-1 assay; assay type: cell-based
Method in brief: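 Rat neonatal microglia (10,000 cells/well) plated in LPS-free wells in FBS-free DMEM with penicillin/streptomycin. Compound (0.1–10 µM final) or DMSO vehicle added for 18 h at 36 °C, 5% CO2. WST-1 then added for 2 h, and formazan read at 450 nm against a 620 nm reference. Treated wells compared with vehicle, significance at p < 0.05.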

[4] = Antineuroinflammatory activity in LPS-stimulated rat microglia cells assessed as inhibition of PMA-stimulated superoxide anion release preincubated for 15 mins measured 70 mins after PMA challenge; assay type: functional
Method in brief: as §1, with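 “Superoxide measured as superoxide dismutase-inhibitable reduction of ferricytochrome c.” for “TXB2 in supernatant quantified by EIA.”, “wells,” for “wells, 1 mL final volume,”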

SMILES | IC50 ([1]; read-out: IC50(app)) [nM] | IC50 [2] [µM] | IC50 ([1]; read-out: IC50) [nM] | Activity [3] | IC50 [4] [µM]
CC(C(=O)O)c1ccc(-c2ccccc2)c(F)c1 (stereo not given) [FLURBIPROFEN] | 100 | – | – | – | –
C=C1CC[C@@]2(NC=O)[C@H]3[C@H](CC[C@@H]2C)[C@@H](C)C[C@@H](CC(C)(C)NC=O)[C@H]13 | – | > 10 | 3140 | Non-toxic | > 10
[C-]#[N+][C@@]1(C)CC[C@H]2[C@H]3[C@@H](C(=C)CC[C@H]31)[C@H](CC(=C)C)C[C@@H]2C | – | > 10 | 1720 | Non-toxic | > 10
[C-]#[N+]C(C)(C)C[C@@H]1C[C@H](C)[C@H]2CC[C@H](C)[C@@]3([N+]#[C-])CCC(=C)[C@@H]1[C@H]23 [DIISOCYANOAMPHILECTENE] | – | > 10 | 230 | Non-toxic | > 10
CC(=O)Oc1ccccc1C(=O)O [ASPIRIN] | – | – | 3120 | – | –
[C-]#[N+]C(C)(C)C[C@@H]1C[C@H](C)[C@H]2CC[C@](C)([N+]#[C-])[C@@H]3CCC(=C)[C@@H]1[C@H]23 | – | > 10 | 200 | Non-toxic | > 10
[C-]#[N+][C@@]12CCC(=C)[C@H]3[C@H](CC(C)(C)NC=O)C[C@H](C)[C@@H](CC[C@@H]1C)[C@@H]32 | – | > 10 | 1480 | Non-toxic | > 10
[C-]#[N+]C(C)(C)C[C@@H]1C[C@H](C)[C@H]2CC[C@H](C)[C@@]3([N+]#[C-])CCC(=O)[C@@H]1[C@H]23 | – | > 10 | 1430 | Non-toxic | > 10
[C-]#[N+][C@@]12CCC(=C)[C@H]3[C@H](CC(C)(C)NC(=O)CN4CCC4=O)C[C@H](C)[C@@H](CC[C@@H]1C)[C@@H]32 [MONAMPHILECTINE A] | – | > 10 | 4690 | Non-toxic | > 10
